Reference: ChEMBL document CHEMBL1134548, “Disabling erbB receptors with rationally designed exocyclic mimetics of antibodies: structure-function analysis” (J Med Chem, 2001)
Positions of bridges follow the written chain, without caps; N, C: chain ends. Residues, ends and D or L forms follow the SMILES beside them.

How the values were obtained:
[1] = Inhibition of T6-17 cell proliferation; format: functional, Mus musculus; set-up: concentration or dose not given beside the values
Method in brief: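 T6-17 cells (NIH3T3 engineered to overexpress human HER2) seeded overnight at 1000/well in DMEM with 10% FBS, then cultured 48 h in fresh medium with peptide at 1 µg/mL. MTT (5 mg/mL in PBS) added, 2 h at 37 °C. SDS/DMF extraction buffer (pH 4.7) added, overnight at 37 °C, then OD 600 nm read. Each value is the mean of at least four samples.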

[2] = target: T1, Receptor tyrosine-protein kinase erbB-2 (Homo sapiens, UniProt P04626); experiment: Kinetic constant for peptide inhibitor binding to HER2 receptor
Method in brief: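 Surface plasmon resonance at 25 °C. HER2 ectodomain–human IgG Fc fusion was amine-coupled (EDC/NHS, 40 ng/mL in 10 mM NaOAc pH 5.0) to 3500 RU, with a blank reference surface. Peptides were flowed at variable concentrations at 20 µL/min, with 240 s association and 300 s dissociation. Signals were reference- and buffer-subtracted, and kon, koff and KD (koff/kon) were fitted to a pseudo-first-order model.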

[3] = Solubility in the PBS buffer at 1 mg/mL; Limited solubility; format: physicochemical
[4] = Solubility in the PBS buffer at 1 mg/mL; Good solubility; format: physicochemical
[5] = target: T1, Receptor tyrosine-protein kinase erbB-2; experiment: Dissociation constant for peptide inhibitor binding to HER2 receptor
Method in brief: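 Surface plasmon resonance at 25 °C. Recombinant HER2 ectodomain–human IgG Fc fusion was amine-coupled to the sensor chip to 3500 RU. A blank reference surface was subtracted. Peptides were injected at variable concentrations at 20 µL/min, with 240 s association and 300 s dissociation. Signals were buffer-subtracted and fitted to a pseudo-first-order model, and KD was taken as koff/kon.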

T1 sequence (P04626 whole entry, the tested form may be a part): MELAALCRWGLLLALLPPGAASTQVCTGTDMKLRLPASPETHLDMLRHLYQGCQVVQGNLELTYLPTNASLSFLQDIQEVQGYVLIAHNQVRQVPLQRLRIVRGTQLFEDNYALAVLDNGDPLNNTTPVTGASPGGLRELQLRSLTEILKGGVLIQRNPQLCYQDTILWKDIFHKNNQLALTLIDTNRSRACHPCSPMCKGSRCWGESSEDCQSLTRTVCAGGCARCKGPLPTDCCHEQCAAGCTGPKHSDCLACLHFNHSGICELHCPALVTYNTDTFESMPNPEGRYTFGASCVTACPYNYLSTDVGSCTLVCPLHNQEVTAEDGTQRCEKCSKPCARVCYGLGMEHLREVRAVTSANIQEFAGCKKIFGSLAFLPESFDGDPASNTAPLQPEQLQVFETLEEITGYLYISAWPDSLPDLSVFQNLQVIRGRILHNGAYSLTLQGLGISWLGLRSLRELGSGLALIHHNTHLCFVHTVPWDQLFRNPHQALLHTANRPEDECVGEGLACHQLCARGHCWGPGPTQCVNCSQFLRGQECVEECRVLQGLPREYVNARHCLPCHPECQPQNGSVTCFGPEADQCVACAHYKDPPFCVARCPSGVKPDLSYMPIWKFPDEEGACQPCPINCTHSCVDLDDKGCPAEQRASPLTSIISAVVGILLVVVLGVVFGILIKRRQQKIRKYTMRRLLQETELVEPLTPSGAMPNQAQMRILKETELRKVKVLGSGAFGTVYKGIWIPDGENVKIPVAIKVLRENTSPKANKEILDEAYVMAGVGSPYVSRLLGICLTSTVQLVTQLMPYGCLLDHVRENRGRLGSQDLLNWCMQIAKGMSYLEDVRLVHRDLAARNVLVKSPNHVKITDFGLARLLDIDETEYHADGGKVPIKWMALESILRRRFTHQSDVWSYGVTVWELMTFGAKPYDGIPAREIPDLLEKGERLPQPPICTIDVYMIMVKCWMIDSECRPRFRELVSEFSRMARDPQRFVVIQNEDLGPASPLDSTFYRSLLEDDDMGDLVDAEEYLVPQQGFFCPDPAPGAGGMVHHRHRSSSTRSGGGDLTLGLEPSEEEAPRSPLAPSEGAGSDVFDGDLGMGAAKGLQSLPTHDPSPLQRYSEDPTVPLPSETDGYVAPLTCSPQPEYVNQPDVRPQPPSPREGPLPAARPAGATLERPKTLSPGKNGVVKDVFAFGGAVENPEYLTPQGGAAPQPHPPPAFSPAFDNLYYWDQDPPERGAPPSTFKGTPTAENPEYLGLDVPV

Structure (SMILES) | k off [2] | k on [2] | S [3] | S [4] | Inhibition [1] | Kd [5]
CSCC[C@H](NC(=O)[C@H](Cc1ccc(O)cc1)NC(=O)[C@@H]1CSSC[C@H](NC(=O)[C@@H](N)Cc2ccccc2)C(=O)N[C@@H](CC(=O)O)C(=O)NCC(=O)N[C@@H](Cc2ccccc2)C(=O)N[C@@H](Cc2ccc(O)cc2)C(=O)N[C@@H](C)C(=O)N1)C(=O)N[C@@H](CC(=O)O)C(=O)N[C@H](C(=O)N[C@@H](CCCCN)C(N)=O)C(C)C (H-FCDGFYACYMDVK-NH2; disulfide 2-8) | 0.000512 s⁻¹ | 617 M⁻¹ s⁻¹ | Insoluble | – | – | –
CSCC[C@H](NC(=O)[C@H](Cc1ccc(O)cc1)NC(=O)[C@@H]1CSSC[C@H](NC(=O)[C@H](Cc2ccccc2)NC(=O)CN)C(=O)N[C@@H](CC(=O)O)C(=O)NCC(=O)N[C@@H](Cc2ccccc2)C(=O)N[C@@H](Cc2ccc(O)cc2)C(=O)N[C@@H](C)C(=O)N1)C(=O)N[C@@H](CC(=O)O)C(=O)N[C@H](C(=O)O)C(C)C (H-GFCDGFYACYMDV-OH; disulfide 3-9) | 0.000808 s⁻¹ | 1110 M⁻¹ s⁻¹ | – | Soluble | – | –
CSCC[C@H](NC(=O)[C@H](Cc1ccc(O)cc1)NC(=O)[C@@H]1CSSC[C@H](NC(=O)[C@@H](N)Cc2ccccc2)C(=O)N[C@@H](CC(=O)O)C(=O)NCC(=O)N[C@@H](Cc2ccccc2)C(=O)N[C@@H](Cc2ccc(O)cc2)C(=O)N[C@@H](C)C(=O)N1)C(=O)N[C@@H](CC(=O)O)C(=O)N[C@H](C(=O)O)C(C)C (stereo in doubt; 2) [listing 1 of 2 here] | – | – | Insoluble | – | 22.3% | –
CSCC[C@H](NC(=O)[C@H](Cc1ccc(O)cc1)NC(=O)[C@@H]1CSSC[C@H](NC(=O)[C@@H](N)Cc2ccccc2)C(=O)N[C@@H](CC(=O)O)C(=O)NCC(=O)N[C@@H](Cc2ccccc2)C(=O)N[C@@H](Cc2ccc(O)cc2)C(=O)N[C@@H](C)C(=O)N1)C(=O)N[C@@H](CC(=O)O)C(=O)N[C@H](C(=O)O)C(C)C (stereo in doubt; 2) [listing 2 of 2 here] | 0.000643 s⁻¹ | 990 M⁻¹ s⁻¹ | – | – | – | –
CSCC[C@H](NC(=O)[C@H](Cc1ccc(O)cc1)NC(=O)[C@@H]1CSSC[C@H](NC(=O)[C@@H](N)Cc2ccccc2)C(=O)N[C@@H](CC(=O)O)C(=O)NCC(=O)N[C@@H](Cc2ccccc2)C(=O)N[C@@H](Cc2ccc(O)cc2)C(=O)N[C@@H](C)C(=O)N1)C(=O)N[C@@H](CC(=O)O)C(=O)N[C@H](C(=O)O)C(C)C (stereo in doubt; 9) [listing 1 of 2 here] | – | – | – | – | – | 3.56 µM
CSCC[C@H](NC(=O)[C@H](Cc1ccc(O)cc1)NC(=O)[C@@H]1CSSC[C@H](NC(=O)[C@@H](N)Cc2ccccc2)C(=O)N[C@@H](CC(=O)O)C(=O)NCC(=O)N[C@@H](Cc2ccccc2)C(=O)N[C@@H](Cc2ccc(O)cc2)C(=O)N[C@@H](C)C(=O)N1)C(=O)N[C@@H](CC(=O)O)C(=O)N[C@H](C(=O)O)C(C)C (stereo in doubt; 9) [listing 2 of 2 here] | 0.00106 s⁻¹ | 298 M⁻¹ s⁻¹ | – | – | – | –

Now from value to molecule, other results behind:

k off [2] | k on [2] | S [3] | S [4] | Structure (SMILES) | Inhibition [1] | Kd [5]
0.000294 s⁻¹ | 1960 M⁻¹ s⁻¹ | Insoluble | – | CSCC[C@H](NC(=O)[C@H](Cc1ccc(O)cc1)NC(=O)[C@@H]1CSSC[C@H](NC(=O)[C@@H](N)Cc2ccc(O)cc2)C(=O)N[C@@H](CC(=O)O)C(=O)NCC(=O)N[C@@H](Cc2ccccc2)C(=O)N[C@@H](Cc2ccc(O)cc2)C(=O)N[C@@H](C)C(=O)N1)C(=O)N[C@@H](CC(=O)O)C(=O)N[C@H](C(N)=O)C(C)C | 59.6% | –
0.000603 s⁻¹ | 1720 M⁻¹ s⁻¹ | – | Soluble | CSCC[C@H](NC(=O)[C@@H](Cc1ccc(O)cc1)NC(=O)[C@@H]1CSSC[C@H](NC(=O)[C@H](N)Cc2ccccc2)C(=O)N[C@@H](CC(=O)O)C(=O)NCC(=O)N[C@@H](Cc2ccccc2)C(=O)N[C@@H](Cc2ccc(O)cc2)C(=O)N[C@@H](C)C(=O)N1)C(=O)N[C@@H](CC(=O)O)C(=O)N[C@H](C(N)=O)C(C)C | – | –
0.000453 s⁻¹ | 1410 M⁻¹ s⁻¹ | Insoluble | – | CSCC[C@H](NC(=O)[C@H](Cc1ccc(O)cc1)NC(=O)[C@@H]1CSSC[C@H](NC(=O)[C@@H](N)Cc2ccccc2)C(=O)N[C@@H](CC(=O)O)C(=O)NCC(=O)N[C@@H](Cc2ccccc2)C(=O)N[C@@H](Cc2ccc(O)cc2)C(=O)N[C@@H](C)C(=O)N1)C(=O)N[C@@H](CC(=O)O)C(=O)N[C@H](C(N)=O)C(C)C | 35.5% | –
0.00125 s⁻¹ | 219 M⁻¹ s⁻¹ | – | Soluble | CC(C)[C@H](NC(=O)[C@H](CC(=O)O)NC(=O)[C@H](CCCCN)NC(=O)[C@H](Cc1ccc(O)cc1)NC(=O)[C@@H]1CSSC[C@H](NC(=O)[C@@H](N)Cc2ccccc2)C(=O)N[C@@H](CC(=O)O)C(=O)NCC(=O)N[C@@H](Cc2ccccc2)C(=O)N[C@@H](Cc2ccc(O)cc2)C(=O)N[C@@H](C)C(=O)N1)C(=O)O (H-FCDGFYACYKDV-OH; disulfide 2-8) | 8.4% | –
0.000701 s⁻¹ | 922 M⁻¹ s⁻¹ | – | Soluble | CSCC[C@H](NC(=O)[C@H](Cc1ccc(O)cc1)NC(=O)[C@@H]1CSSC[C@H](NC(=O)[C@@H](N)Cc2ccccc2)C(=O)NCC(=O)N[C@@H](CC(=O)O)C(=O)NCC(=O)N[C@@H](Cc2ccccc2)C(=O)N[C@@H](Cc2ccc(O)cc2)C(=O)N[C@@H](C)C(=O)N1)C(=O)N[C@@H](CC(=O)O)C(=O)N[C@H](C(=O)O)C(C)C (H-FCGDGFYACYMDV-OH; disulfide 2-9) | 18.4% | –
